Among the data in ChEMBL document CHEMBL4715770, “Inhibition of Low Molecular Weight Protein Tyrosine Phosphatase by an Induced-Fit Mechanism” (J Med Chem, 2016) are IC50, Ki and inhibition values, retold here.

Active and inactive are the calls of the source. The calls are words filed in the database; no cut-off is given here.

Test [1] has as its target T1, Low molecular weight phosphotyrosine protein phosphatase (Homo sapiens, UniProt P24666).
T1 sequence (P24666 whole entry): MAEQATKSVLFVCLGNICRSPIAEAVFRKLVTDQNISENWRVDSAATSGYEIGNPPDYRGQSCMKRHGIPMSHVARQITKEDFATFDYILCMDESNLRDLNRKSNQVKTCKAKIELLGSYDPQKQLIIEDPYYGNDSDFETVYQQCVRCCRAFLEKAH
The test can be described thus: Inhibition of His-tagged LMW-PTP isoform A (unknown origin) expressed in Escherichia coli BL21 cells using para-nitrophenyl phosphate as substrate incubated for 5 to 10 mins by microplate reader based spectrophotometric analysis.

Test [2] in a line: Inhibition of His-tagged PTP-H1 (unknown origin) expressed in Escherichia coli BL21 cells using para-nitrophenyl phosphate as substrate incubated for 5 to 10 mins by microplate reader based spectrophotometric analysis. The arrangement: species or system Homo sapiens. A digest of the protocol:
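Enzyme at 5-20 nM was added to substrate plus a range of inhibitor concentrations and run 5-10 min at room temperature. Quenched with 5N NaOH and p-nitrophenol read at 405 nm (ε 18,000 M-1cm-1), with a no-enzyme background correction. IC50 from curve fitting.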

The target in test [3] is T2, Dual specificity protein phosphatase 23 (Homo sapiens, UniProt Q9BVJ7).
T2 sequence (Q9BVJ7 whole entry): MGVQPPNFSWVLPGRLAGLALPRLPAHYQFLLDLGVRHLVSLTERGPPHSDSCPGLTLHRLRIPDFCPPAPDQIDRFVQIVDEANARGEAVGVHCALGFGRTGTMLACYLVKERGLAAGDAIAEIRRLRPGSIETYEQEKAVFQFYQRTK
The test can be described thus: Inhibition of His-tagged VHZ (unknown origin) expressed in Escherichia coli BL21 cells using para-nitrophenyl phosphate as substrate incubated for 5 to 10 mins by microplate reader based spectrophotometric analysis.

Test [4] has as its target T1, Low molecular weight phosphotyrosine protein phosphatase. The test can be described thus: Competitive inhibition of His-tagged LMW-PTP isoform A (unknown origin) expressed in Escherichia coli BL21 cells using para-nitrophenyl phosphate as substrate by Lineweaver-Burk plot analysis. The method, boiled down:
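Recombinant enzyme Ni-NTA purified (Tris pH 7.8, 500 mM NaCl, 250 mM imidazole elution), then Sephadex G75. pNPP hydrolysis in 50 mM 3,3-dimethylglutarate, pH 7.0, 25 °C. Enzyme added last to mixes of varied pNPP and inhibitor concentrations, 5-10 min, NaOH quench. p-nitrophenol read at 405 nm (ε 18,000 M-1cm-1), no-enzyme blank subtracted. Ki fitted by enzyme-kinetics regression.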

The target is the same in test [5]. The test can be described thus: Competitive inhibition of LMW-PTP isoform B (unknown origin) using para-nitrophenyl phosphate as substrate by Lineweaver-Burk plot analysis. The method, boiled down:
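Recombinant His-tagged LMW-PTP from E. coli, Ni-NTA then Sephadex G75 purified. pNPP hydrolysis in 50 mM 3,3-dimethylglutarate buffer, pH 7.0, 25 °C. Reaction started by adding enzyme to mixes of varied pNPP and varied inhibitor concentrations, run 5-10 min, quenched with 5N NaOH. p-Nitrophenol read at 405 nm, blank without enzyme subtracted. Ki from enzyme-kinetics fitting.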

Test [6] deals with T3, RNA polymerase II subunit A C-terminal domain phosphatase SSU72 (Homo sapiens, UniProt Q9NP77).
T3 sequence (Q9NP77 whole entry): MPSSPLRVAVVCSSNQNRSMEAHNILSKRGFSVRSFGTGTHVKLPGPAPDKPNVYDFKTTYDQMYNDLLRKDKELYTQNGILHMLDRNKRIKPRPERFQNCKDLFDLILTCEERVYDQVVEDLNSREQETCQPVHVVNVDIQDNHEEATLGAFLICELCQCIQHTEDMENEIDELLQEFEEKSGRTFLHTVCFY
In words: Inhibition of His-tagged SSu72 (unknown origin) expressed in Escherichia coli BL21 cells using para-nitrophenyl phosphate as substrate incubated for 5 to 10 mins by microplate reader based spectrophotometric analysis.

Test [7] deals with Low molecular weight phosphotyrosine protein phosphatase (Homo sapiens) (UniProt P24666). The test can be described thus: Inhibition of LMW-PTP isoform A in human HepG2 cells assessed as increase in insulin-induced Akt phosphorylation at 16 uM pretreated for 2 hrs followed by insulin stimulation and measured after 30 mins by Western blot analysis. Format: cell-based. The method, boiled down:
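HepG2 cells in DMEM with 10% FBS at 37 °C and 5% CO2 were grown to 60-80% confluence and serum-starved overnight. They were given vehicle or compound for 2 h, then 50 nM insulin for 30 min. Lysates were run on 10% SDS-PAGE and immunoblotted for phospho-AKT and total AKT with ECL detection. Densitometric pAKT/AKT ratios were normalized to vehicle.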
A general note: Immunoblotting shows a protein as a band on a membrane.

In test [8] the target is Tyrosine-protein phosphatase non-receptor type 13 (Homo sapiens, UniProt Q12923). In words: Inhibition of His-tagged FAP1 (unknown origin) expressed in Escherichia coli BL21 cells using para-nitrophenyl phosphate as substrate incubated for 5 to 10 mins by microplate reader based spectrophotometric analysis.
Chain of Tyrosine-protein phosphatase non-receptor type 13 (Q12923 whole entry): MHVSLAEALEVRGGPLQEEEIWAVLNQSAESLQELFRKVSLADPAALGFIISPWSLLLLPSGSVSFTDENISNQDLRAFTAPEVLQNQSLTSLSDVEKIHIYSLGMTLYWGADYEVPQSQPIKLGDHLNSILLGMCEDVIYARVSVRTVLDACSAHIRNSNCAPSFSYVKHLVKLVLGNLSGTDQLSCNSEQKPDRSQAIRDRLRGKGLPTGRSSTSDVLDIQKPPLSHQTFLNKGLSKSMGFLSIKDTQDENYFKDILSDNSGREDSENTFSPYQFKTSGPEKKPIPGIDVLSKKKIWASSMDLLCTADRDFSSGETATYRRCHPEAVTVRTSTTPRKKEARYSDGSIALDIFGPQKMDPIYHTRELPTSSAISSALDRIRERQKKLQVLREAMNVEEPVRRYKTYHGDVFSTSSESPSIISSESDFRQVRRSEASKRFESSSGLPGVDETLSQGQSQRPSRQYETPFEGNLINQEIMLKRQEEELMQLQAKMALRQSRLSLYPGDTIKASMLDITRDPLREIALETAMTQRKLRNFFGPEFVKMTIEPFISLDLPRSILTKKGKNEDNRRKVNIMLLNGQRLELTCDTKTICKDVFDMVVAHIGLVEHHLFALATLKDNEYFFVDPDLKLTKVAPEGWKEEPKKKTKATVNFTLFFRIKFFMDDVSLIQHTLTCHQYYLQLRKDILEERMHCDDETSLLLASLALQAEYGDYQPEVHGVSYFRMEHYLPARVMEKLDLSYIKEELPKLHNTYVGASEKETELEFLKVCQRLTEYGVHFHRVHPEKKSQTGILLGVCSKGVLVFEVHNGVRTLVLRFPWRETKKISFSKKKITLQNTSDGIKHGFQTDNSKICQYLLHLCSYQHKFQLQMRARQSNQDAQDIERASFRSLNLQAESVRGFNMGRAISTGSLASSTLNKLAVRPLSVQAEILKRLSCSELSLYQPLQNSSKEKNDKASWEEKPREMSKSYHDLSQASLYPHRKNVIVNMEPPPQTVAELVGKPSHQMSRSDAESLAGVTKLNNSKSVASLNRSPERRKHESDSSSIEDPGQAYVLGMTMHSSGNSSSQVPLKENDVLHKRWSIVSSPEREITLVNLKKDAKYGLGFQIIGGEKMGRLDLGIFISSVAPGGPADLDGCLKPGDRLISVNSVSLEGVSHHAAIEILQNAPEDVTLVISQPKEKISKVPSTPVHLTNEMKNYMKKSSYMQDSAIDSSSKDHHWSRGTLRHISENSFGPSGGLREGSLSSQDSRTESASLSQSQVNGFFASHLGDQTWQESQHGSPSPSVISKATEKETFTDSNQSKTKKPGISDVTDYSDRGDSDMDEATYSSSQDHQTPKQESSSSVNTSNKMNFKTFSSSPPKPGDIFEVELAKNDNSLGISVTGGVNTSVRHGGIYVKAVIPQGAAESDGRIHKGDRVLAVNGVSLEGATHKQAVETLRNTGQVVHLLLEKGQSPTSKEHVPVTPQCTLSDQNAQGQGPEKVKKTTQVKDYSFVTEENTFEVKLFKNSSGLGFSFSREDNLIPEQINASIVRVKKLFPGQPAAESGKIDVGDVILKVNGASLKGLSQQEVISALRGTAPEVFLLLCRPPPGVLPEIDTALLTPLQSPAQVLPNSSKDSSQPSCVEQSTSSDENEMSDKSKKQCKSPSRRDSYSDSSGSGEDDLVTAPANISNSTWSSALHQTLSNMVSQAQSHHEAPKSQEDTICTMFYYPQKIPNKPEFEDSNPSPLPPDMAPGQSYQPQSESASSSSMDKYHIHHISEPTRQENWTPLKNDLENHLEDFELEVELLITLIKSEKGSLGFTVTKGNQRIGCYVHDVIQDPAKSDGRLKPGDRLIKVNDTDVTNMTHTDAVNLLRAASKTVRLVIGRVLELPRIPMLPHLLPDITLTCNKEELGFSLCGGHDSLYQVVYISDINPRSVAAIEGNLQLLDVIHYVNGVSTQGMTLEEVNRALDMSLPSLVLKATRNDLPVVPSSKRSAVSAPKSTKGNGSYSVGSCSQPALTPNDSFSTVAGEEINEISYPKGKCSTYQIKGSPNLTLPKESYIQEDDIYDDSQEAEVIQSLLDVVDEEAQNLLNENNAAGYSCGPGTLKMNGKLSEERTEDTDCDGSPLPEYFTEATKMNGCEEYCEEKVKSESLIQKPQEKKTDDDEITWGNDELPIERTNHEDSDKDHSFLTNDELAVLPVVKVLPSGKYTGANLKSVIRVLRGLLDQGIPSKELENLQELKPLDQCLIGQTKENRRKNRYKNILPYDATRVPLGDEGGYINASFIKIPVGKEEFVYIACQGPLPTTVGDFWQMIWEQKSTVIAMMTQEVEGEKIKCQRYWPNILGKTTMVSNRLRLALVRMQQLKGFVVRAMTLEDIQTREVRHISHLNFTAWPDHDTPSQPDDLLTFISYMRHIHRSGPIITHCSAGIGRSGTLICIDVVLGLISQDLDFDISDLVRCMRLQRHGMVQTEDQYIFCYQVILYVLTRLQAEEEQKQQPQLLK

One may read the IC50 as the concentration at which inhibition is half-maximal. A high value points to weaker potency in that assay. The molecule `O=C(Nc1nc2ccccc2s1)C(c1cccc(F)c1)S(=O)(=O)O` (stereo unspecified) had a half-inhibitory concentration (IC50) in test [1] of 50 µM. Same read-out and setting: the figure for `Cc1ccccc1C(C(=O)Nc1nc2ccccc2s1)S(=O)(=O)O` (stereo unspecified) is above 200 µM; for `O=C(Nc1nc2ccccc2s1)C(c1ccccc1Cl)S(=O)(=O)O` (stereo unspecified) it is above 200 µM; for `O=C(Nc1nc2ccccc2s1)C(c1cccc(C(F)(F)F)c1)S(=O)(=O)O` (stereo unspecified) it is above 200 µM. On to `O=C(Nc1cnc2ccccc2c1)C(c1ccccc1)S(=O)(=O)O` (stereo unspecified), for which the IC50 in test [2] and in test [3] was above 200 µM in each case. Broadly, the Ki is a measure of affinity in units of concentration, obtained from inhibition or displacement. Low readings indicate a stronger hold on the target, high ones a looser hold on the target. Turning to `O=C(Nc1nc2ccccc2s1)C(c1ccccc1)S(=O)(=O)O` (stereo unspecified), the Ki was determined as 3.2 µM in test [4] and 1.7 µM in test [5]. For the same molecule, the IC50 in test [2] is above 200 µM; in test [6] it was 69.9 µM. For `O=C(Nc1ccccc1)C(c1ccccc1)S(=O)(=O)O` (stereo unspecified), in test [1], the IC50 was above 100 µM. In test [1], `O=C(Nc1nc2ccccc2s1)C(c1cccc([N+](=O)[O-])c1)S(=O)(=O)O` (stereo unspecified) displayed an IC50 above 200 µM. In the case of `O=C(Nc1ccc(N2CCOCC2)cc1)C(c1ccccc1)S(=O)(=O)O` (stereo unspecified), the IC50 in test [2] and in test [3] was above 200 µM throughout. For `Cc1ccc(C(C(=O)Nc2nc3ccccc3s2)S(=O)(=O)O)cc1` (stereo unspecified), it took 91.4 µM to reach half-maximal inhibition in test [1] (IC50).

Consider `O=C(Cc1ccccc1)Nc1nc2ccc([N+](=O)[O-])cc2s1`, for which, in test [1], the half-maximal inhibitory concentration (IC50) was above 100 µM. In addition, in test [7], the inhibition entry is “inactive”. `O=C(Nc1nc2ccccc2s1)C(c1ccccc1F)S(=O)(=O)O` (stereo unspecified) had an IC50 in test [1] above 200 µM. `O=C(Nc1nccs1)C(c1ccccc1)S(=O)(=O)O` (stereo unspecified) came in with an IC50 in test [1] of 72 µM. In the case of `O=C(Nc1ccc2nc(C(F)(F)F)[nH]c2c1)C(c1ccccc1)S(=O)(=O)O` (stereo unspecified), the IC50 in test [2] and in test [8] was above 200 µM each time.

As to `Cc1cccc(C(C(=O)Nc2nc3ccccc3s2)S(=O)(=O)O)c1` (stereo unspecified), the IC50 in test [1] was above 200 µM. Still for that read-out and setting: the figure for `CCCNC(=O)C(c1ccccc1)S(=O)(=O)O` (stereo unspecified) is above 200 µM. Still for that read-out and setting: under `CCOC(=O)c1ccc2nc(NC(=O)C(c3ccccc3)S(=O)(=O)O)sc2c1` (stereo unspecified) stands 3.1 µM; under `O=C(Nc1nc2ccccc2s1)C(c1ccc(Br)cc1)S(=O)(=O)O` (stereo unspecified), 106 µM; under `N#Cc1cccc(C(C(=O)Nc2nc3ccccc3s2)S(=O)(=O)O)c1` (stereo unspecified), above 200 µM.
